The source made the active and inactive calls. The rule behind the calls is not given here.
Key:
[1] = molecular target: T1, Delta-type opioid receptor (Homo sapiens, UniProt P41143); test: Partial agonist activity at human recombinant delta opioid receptor expressed in mouse/rat NG108-15 cell membranes assessed as stimulation of [35S]GTPgammaS binding after 3 hrs by liquid scintillation counting analysis relative to SNC80; format: functional
Summary of the method: (§1)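 DOR function measured in NG108-15 neuroblastoma-glioma membranes. Incubated with drug, GDP and 50 pM final [35S]GTPγS in 50 mM Tris-HCl pH 7.4, 100 mM NaCl, 10 mM MgCl2, 1 mM EDTA, 1 mM DTT, 0.1% BSA, 3 h at 25 °C. Unlabelled GTPγS defined nonspecific binding. Bound label collected on GF/B filters and scintillation counted; ED50 and Emax reported.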

[2] = molecular target: T1, Delta-type opioid receptor; test: Antagonist activity at human recombinant delta opioid receptor expressed in mouse/rat NG108-15 cell membranes assessed as inhibition of SNC80-induced [35S]GTPgammaS binding by liquid scintillation counting analysis; format: functional
Homo sapiens [3] = organism: Homo sapiens; test: Selectivity ratio of Ki for human recombinant kappa opioid receptor to Ki for human recombinant mu opioid receptor
Homo sapiens [4] = organism: Homo sapiens; test: Selectivity ratio of Ki for human recombinant mu opioid receptor to Ki for human recombinant delta opioid receptor
[5] = molecular target: T2, Kappa-type opioid receptor (Homo sapiens, UniProt P41145); test: Displacement of [3H]U69,593 from human recombinant kappa opioid receptor expressed in CHO cell membranes after 2 hrs by liquid scintillation counting analysis; format: cell-based
T2 sequence (P41145 whole entry): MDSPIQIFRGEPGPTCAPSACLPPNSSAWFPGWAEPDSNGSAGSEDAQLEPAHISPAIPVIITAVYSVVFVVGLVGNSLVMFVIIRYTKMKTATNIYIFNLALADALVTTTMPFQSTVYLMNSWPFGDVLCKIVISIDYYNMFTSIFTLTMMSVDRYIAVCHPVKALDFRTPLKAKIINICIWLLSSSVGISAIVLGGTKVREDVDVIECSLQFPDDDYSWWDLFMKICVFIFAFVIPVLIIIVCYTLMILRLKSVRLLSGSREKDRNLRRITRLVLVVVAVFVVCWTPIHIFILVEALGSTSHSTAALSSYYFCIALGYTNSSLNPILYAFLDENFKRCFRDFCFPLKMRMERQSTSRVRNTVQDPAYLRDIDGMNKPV

Mu-type opioid receptor [6] = molecular target: T3, Mu-type opioid receptor (Homo sapiens, UniProt P35372); test: biochemical; format: cell-based, CHO
T3 sequence (P35372 whole entry): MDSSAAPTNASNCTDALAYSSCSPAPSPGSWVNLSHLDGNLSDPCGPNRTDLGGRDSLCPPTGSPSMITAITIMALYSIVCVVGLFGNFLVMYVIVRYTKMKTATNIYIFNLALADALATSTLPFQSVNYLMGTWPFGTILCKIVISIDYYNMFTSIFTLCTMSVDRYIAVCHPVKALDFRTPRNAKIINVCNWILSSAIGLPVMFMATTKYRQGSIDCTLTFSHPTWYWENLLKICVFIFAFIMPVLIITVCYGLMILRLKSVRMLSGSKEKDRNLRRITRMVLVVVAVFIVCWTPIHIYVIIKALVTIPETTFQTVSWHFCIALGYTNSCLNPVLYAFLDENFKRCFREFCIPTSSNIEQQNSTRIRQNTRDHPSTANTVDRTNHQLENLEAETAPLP

[7] = molecular target: T1, Delta-type opioid receptor; test: Displacement of [3H]DADLE from human recombinant delta opioid receptor expressed in CHO cell membranes after 2 hrs by liquid scintillation counting analysis
Summary of the method: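 Human DOR stably expressed in CHO cells; washed membranes (~30 µg protein/tube) incubated with ~2 nM [3H]DADLE and 10 drug concentrations in 50 mM Tris-HCl pH 7.4 with protease inhibitors, 2 h at 25 °C. Levallorphan defined nonspecific binding.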

Homo sapiens [8] = organism: Homo sapiens; test: Selectivity ratio of Ki for human recombinant kappa opioid receptor to Ki for human recombinant delta opioid receptor
Mu-type opioid receptor [9] = molecular target: T3, Mu-type opioid receptor; test: Binding affinity to mu opioid receptor (unknown origin)
[10] = molecular target: T1, Delta-type opioid receptor; test: Partial agonist activity at human recombinant delta opioid receptor expressed in mouse/rat NG108-15 cell membranes assessed as stimulation of [35S]GTPgammaS binding after 3 hrs by liquid scintillation counting analysis; format: functional; summary of the method: as §1
[11] = molecular target: T1, Delta-type opioid receptor; test: Binding affinity to delta opioid receptor (unknown origin)
[12] = molecular target: T2, Kappa-type opioid receptor; test: Binding affinity to kappa opioid receptor (unknown origin)

T1 sequence (P41143 whole entry): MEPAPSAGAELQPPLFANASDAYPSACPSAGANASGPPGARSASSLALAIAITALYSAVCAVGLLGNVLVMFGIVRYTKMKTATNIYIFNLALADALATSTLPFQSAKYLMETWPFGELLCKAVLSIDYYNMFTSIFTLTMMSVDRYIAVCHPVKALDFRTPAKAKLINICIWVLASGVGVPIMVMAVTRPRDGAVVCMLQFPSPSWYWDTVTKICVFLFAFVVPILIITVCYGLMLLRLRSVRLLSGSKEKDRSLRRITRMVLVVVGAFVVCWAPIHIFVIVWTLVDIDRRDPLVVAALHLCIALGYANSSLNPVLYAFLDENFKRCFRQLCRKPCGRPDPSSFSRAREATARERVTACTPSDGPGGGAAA

SMILES	Ke [2] [nM]	Ratio Ki (Homo sapiens [3])	Ratio Ki (Homo sapiens [4])	Ratio Ki (Homo sapiens [8])	further results
Oc1ccc2c(c1)[C@]1(CCc3ccccc3)CCN(CCc3ccc(F)cc3)C[C@@H]1O2 (relative stereo)	213				Emax [1]: 29%
CC[C@@]12CCN(C)C[C@@H]1Oc1ccc(O)cc12 (racemic)		> 263	0.09	> 23	Ki [5]: > 5 µM; Ki (Mu-type opioid receptor [6]): 0.019 µM; Ki [7]: 0.212 µM
CN1CC[C@@]2(CCc3ccc(F)cc3)c3cc(O)ccc3O[C@H]2C1 (relative stereo)		17	1.3	22	
CCCC[C@@]12CCN(C)C[C@@H]1Oc1ccc(O)cc12 (relative stereo)		20	0.5	9	
CN1CC[C@@]2(CCc3ccccc3F)c3cc(O)ccc3O[C@H]2C1 (relative stereo)	29				
CN1CC[C@@]2(CCCCCc3ccccc3)c3cc(O)ccc3O[C@H]2C1 (relative stereo)	> 200	3	0.4	0.95	
CN1CC[C@@]2(C)c3cc(O)ccc3O[C@H]2C1 (relative stereo)		> 10	0.04	> 0.4	
Oc1ccc2c(c1)[C@]1(CCc3ccccc3)CCN(CCc3cccc(C(F)(F)F)c3)C[C@@H]1O2 (relative stereo)	455				
CC[C@@]12CCN(CCc3ccccc3)C[C@@H]1Oc1ccc(O)cc12					Ki (Mu-type opioid receptor [9]): 0.0009 µM
CN1CC[C@@]2(CCc3ccccc3)c3cc(O)ccc3O[C@H]2C1 (racemic)					Ki [5]: 3.54 µM; Ki (Mu-type opioid receptor [6]): 0.066 µM; Ki [7]: 0.551 µM
CN1CC[C@@]2(Cc3ccccc3)c3cc(O)ccc3O[C@H]2C1 (racemic)					Ki [5]: 2.88 µM; Ki (Mu-type opioid receptor [6]): 0.06 µM; Ki [7]: 0.064 µM
Oc1ccc2c(c1)[C@]1(CCc3ccccc3)CCN(CC3CC3)C[C@@H]1O2 (relative stereo)					ED50 [10]: inactive
Oc1ccc2c(c1)[C@]1(CCc3ccccc3)CCN(CCc3ccccc3)C[C@@H]1O2 (relative stereo)	258				Emax [1]: 29%
CC[C@@]12CCN(CC3CC3)C[C@@H]1Oc1ccc(O)cc12					Ki (Mu-type opioid receptor [9]): 0.004 µM; Ki [11]: 0.053 µM; Ki [12]: 0.034 µM
Oc1ccc2c(c1)[C@]1(CCc3ccccc3)CCN(CCc3ccccc3C(F)(F)F)C[C@@H]1O2 (relative stereo)		11	1.3	14	
Oc1ccc2c(c1)[C@]1(CCc3ccccc3)CCN(CCc3ccccc3F)C[C@@H]1O2 (relative stereo)	37				ED50 [10]: inactive
Oc1ccc2c(c1)[C@]1(CCc3ccccc3)CCN(CCc3ccc(C(F)(F)F)cc3)C[C@@H]1O2 (relative stereo)	827				Emax [1]: 46%
